From ChEMBL document CHEMBL4196177, “Synthesis, Evaluation, and Structure-Activity Relationship Study of Lanosterol Derivatives To Reverse Mutant-Crystallin-Induced Protein Aggregation” (J Med Chem, 2018)
Calls of active or inactive are those of the source. The rule behind the calls is not given here.

Assays:
Type in all cases: cell-based
[1] = tested on: T1, Beta-crystallin B2 (Homo sapiens), P43320 [V187E]; test: Inhibition of beta-crystallin B2 V187E mutant (unknown origin)-induced intracellular protein aggregation expressed in human HLE-B3 cells at 4 uM incubated for 6 to 8 hrs by fluorescence microscopy relative to untreated control
T1 sequence (whole entry): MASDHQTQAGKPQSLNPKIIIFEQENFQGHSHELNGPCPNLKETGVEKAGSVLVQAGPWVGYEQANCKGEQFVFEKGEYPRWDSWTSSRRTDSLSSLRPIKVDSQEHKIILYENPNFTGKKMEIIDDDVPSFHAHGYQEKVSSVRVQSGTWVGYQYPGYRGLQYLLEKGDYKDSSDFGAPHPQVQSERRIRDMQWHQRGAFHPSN

[2] = tested on: T2, Gamma-crystallin C (Homo sapiens), P07315 [G129C]; test: Inhibition of gamma-crystallin C G129C mutant (unknown origin)-induced intracellular protein aggregation expressed in human HeLa cells at 0.4 uM incubated for 6 to 8 hrs by fluorescence microscopy relative to untreated control
T2 sequence (whole entry): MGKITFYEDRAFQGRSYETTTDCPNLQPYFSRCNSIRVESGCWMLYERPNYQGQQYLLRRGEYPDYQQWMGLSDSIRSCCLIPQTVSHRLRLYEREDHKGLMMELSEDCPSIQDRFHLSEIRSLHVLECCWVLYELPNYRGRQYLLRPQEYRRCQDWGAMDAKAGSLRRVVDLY

[3] = tested on: T3, Alpha-crystallin B chain (Homo sapiens), P02511 [R120G]; test: Inhibition of alpha-crystallin B R120G mutant (unknown origin)-induced intracellular protein aggregation expressed in human HLE-B3 cells at 0.4 uM incubated for 6 to 8 hrs by fluorescence microscopy relative to untreated control
T3 sequence (whole entry): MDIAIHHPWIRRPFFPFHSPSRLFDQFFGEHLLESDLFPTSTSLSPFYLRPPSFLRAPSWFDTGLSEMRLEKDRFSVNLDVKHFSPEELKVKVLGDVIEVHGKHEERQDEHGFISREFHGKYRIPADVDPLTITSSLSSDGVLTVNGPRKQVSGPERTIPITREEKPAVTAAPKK
Summary of the method: (§1)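 Cells were transfected with mutant crystallin constructs using Lipofectamine 2000 and cultured for 16 h until the overexpressed mutants formed aggregates. Compounds were then added to the culture medium and incubated for 6~8 h. Aggregate dissolution was scored by fluorescence microscopy. For αB R120G, % inhibition at 0.4 and 4 µM was calculated against DMSO-treated cells; values are mean ± error.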

[4] = tested on: T4, Alpha-crystallin A chain (Homo sapiens), P02489 [Y118D]; test: Inhibition of alpha-crystallin A Y118D mutant (unknown origin)-induced intracellular protein aggregation expressed in human HLE-B3 cells at 4 uM incubated for 6 to 8 hrs by fluorescence microscopy relative to untreated control
T4 sequence (whole entry): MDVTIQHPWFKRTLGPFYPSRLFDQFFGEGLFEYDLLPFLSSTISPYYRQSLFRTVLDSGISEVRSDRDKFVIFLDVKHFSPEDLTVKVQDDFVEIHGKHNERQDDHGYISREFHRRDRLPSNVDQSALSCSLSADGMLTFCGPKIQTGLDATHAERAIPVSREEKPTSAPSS

[5] = tested on: T1, Beta-crystallin B2 (Homo sapiens), P43320 [V187E]; test: Inhibition of beta-crystallin B2 V187E mutant (unknown origin)-induced intracellular protein aggregation expressed in human HeLa cells at 4 uM incubated for 6 to 8 hrs by fluorescence microscopy relative to untreated control
[6] = tested on: T5, Gamma-crystallin D (Homo sapiens), P07320 [W43R]; test: Inhibition of gamma-crystallin D W43R mutant (unknown origin)-induced intracellular protein aggregation expressed in human HLE-B3 cells at […] incubated for 6 to 8 hrs by fluorescence microscopy relative to untreated control
T5 sequence (whole entry): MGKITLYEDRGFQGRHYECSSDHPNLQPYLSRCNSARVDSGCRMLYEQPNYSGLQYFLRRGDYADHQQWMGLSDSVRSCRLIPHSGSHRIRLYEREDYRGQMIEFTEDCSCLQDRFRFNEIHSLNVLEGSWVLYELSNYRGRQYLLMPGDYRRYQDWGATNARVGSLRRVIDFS

[7] = tested on: T3, Alpha-crystallin B chain (Homo sapiens), P02511 [R120G]; test: Inhibition of alpha-crystallin B R120G mutant (unknown origin)-induced intracellular protein aggregation expressed in human HeLa cells at 0.4 uM incubated for 6 to 8 hrs by fluorescence microscopy relative to untreated control; summary of the method: as §1
[8] = tested on: T1, Beta-crystallin B2 (Homo sapiens), P43320 [V187E]; test: Inhibition of beta-crystallin B2 V187E mutant (unknown origin)-induced intracellular protein aggregation expressed in human HLE-B3 cells at 0.4 uM incubated for 6 to 8 hrs by fluorescence microscopy relative to untreated control
[9] = tested on: T3, Alpha-crystallin B chain (Homo sapiens), P02511 [R120G]; test: Inhibition of alpha-crystallin B R120G mutant (unknown origin)-induced intracellular protein aggregation expressed in human HeLa cells at 4 uM incubated for 6 to 8 hrs by fluorescence microscopy relative to untreated control; summary of the method: as §1
[10] = tested on: T5, Gamma-crystallin D (Homo sapiens), P07320 [W43R]; test: Inhibition of gamma-crystallin D W43R mutant (unknown origin)-induced intracellular protein aggregation expressed in human HeLa cells at 0.4 uM incubated for 6 to 8 hrs by fluorescence microscopy relative to untreated control
[11] = tested on: T2, Gamma-crystallin C (Homo sapiens), P07315 [G129C]; test: Inhibition of gamma-crystallin C G129C mutant (unknown origin)-induced intracellular protein aggregation expressed in human HLE-B3 cells at 4 uM incubated for 6 to 8 hrs by fluorescence microscopy relative to untreated control
[12] = tested on: T3, Alpha-crystallin B chain (Homo sapiens), P02511 [R120G]; test: Inhibition of alpha-crystallin B R120G mutant (unknown origin)-induced intracellular protein aggregation expressed in human HLE-B3 cells at 4 uM incubated for 6 to 8 hrs by fluorescence microscopy relative to untreated control; summary of the method: as §1
[13] = tested on: T4, Alpha-crystallin A chain (Homo sapiens), P02489 [Y118D]; test: Inhibition of alpha-crystallin A Y118D mutant (unknown origin)-induced intracellular protein aggregation expressed in human HLE-B3 cells at 0.4 uM incubated for 6 to 8 hrs by fluorescence microscopy relative to untreated control
[14] = tested on: T2, Gamma-crystallin C (Homo sapiens), P07315 [G129C]; test: Inhibition of gamma-crystallin C G129C mutant (unknown origin)-induced intracellular protein aggregation expressed in human HLE-B3 cells at 0.4 uM incubated for 6 to 8 hrs by fluorescence microscopy relative to untreated control
[15] = tested on: T4, Alpha-crystallin A chain (Homo sapiens), P02489 [Y118D]; test: Inhibition of alpha-crystallin A Y118D mutant (unknown origin)-induced intracellular protein aggregation expressed in human HeLa cells at 0.4 uM incubated for 6 to 8 hrs by fluorescence microscopy relative to untreated control
[16] = tested on: T5, Gamma-crystallin D (Homo sapiens), P07320 [W43R]; test: Inhibition of gamma-crystallin D W43R mutant (unknown origin)-induced intracellular protein aggregation expressed in human HLE-B3 cells at 4 uM incubated for 6 to 8 hrs by fluorescence microscopy relative to untreated control
[17] = tested on: T4, Alpha-crystallin A chain (Homo sapiens), P02489 [Y118D]; test: Inhibition of alpha-crystallin A Y118D mutant (unknown origin)-induced intracellular protein aggregation expressed in human HeLa cells at 4 uM incubated for 6 to 8 hrs by fluorescence microscopy relative to untreated control
[18] = tested on: T2, Gamma-crystallin C (Homo sapiens), P07315 [G129C]; test: Inhibition of gamma-crystallin C G129C mutant (unknown origin)-induced intracellular protein aggregation expressed in human HeLa cells at 4 uM incubated for 6 to 8 hrs by fluorescence microscopy relative to untreated control
[19] = tested on: T5, Gamma-crystallin D (Homo sapiens), P07320 [W43R]; test: Inhibition of gamma-crystallin D W43R mutant (unknown origin)-induced intracellular protein aggregation expressed in human HeLa cells at 4 uM incubated for 6 to 8 hrs by fluorescence microscopy relative to untreated control
[20] = tested on: T1, Beta-crystallin B2 (Homo sapiens), P43320 [V187E]; test: Inhibition of beta-crystallin B2 V187E mutant (unknown origin)-induced intracellular protein aggregation expressed in human HeLa cells at 0.4 uM incubated for 6 to 8 hrs by fluorescence microscopy relative to untreated control

| SMILES | inhibition [1] | inhibition [2] | inhibition [3] | inhibition [4] | inhibition [5] | inhibition [6] | inhibition [7] | inhibition [8] | inhibition [9] | inhibition [10] | inhibition [11] | inhibition [12] | inhibition [13] | inhibition [14] | inhibition [15] | inhibition [16] | inhibition [17] | inhibition [18] | inhibition [19] | inhibition [20] |
| --- | --- | --- | --- | --- | --- | --- | --- | --- | --- | --- | --- | --- | --- | --- | --- | --- | --- | --- | --- | --- |
| C[C@H](CCCC(C)(C)O)[C@H]1CC[C@@]2(C)C3=CC[C@H]4C(C)(C)[C@@H](O)CC[C@]4(C)C3=CC[C@]12C | Active | Active | Active | Active | Active | Active | Active | Active | Active | Active | Active | Active | Active | Active | Active | Active | Active | Active | Active | Active |
| C[C@H](CCCC(C)(C)O)[C@H]1CC[C@@]2(C)C3=C(CC[C@]12C)[C@@]1(C)C[C@@H](F)[C@H](O)C(C)(C)[C@@H]1CC3 | Active | Active | Active | Active | Active | Active | Active | Active | Active | Active | Active | Active | Active | Active | Active | Active | Active | Active | Active | Active |
| C[C@H](CCCC(C)(C)O)[C@H]1CC[C@@]2(C)C3=C(CC[C@]12C)[C@@]1(C)C[C@@H](F)[C@@H](O)C(C)(C)[C@@H]1CC3 | Active | Active | Active | Active | Active | Active | Active | Active | Active | Active | Active | Active | Active | Active | Active | Active | Active | Active | Active | Active |
| C[C@H](CCCC(C)(C)O)[C@H]1CC[C@@]2(C)C3=C(CC[C@]12C)[C@@]1(C)CC[C@H](O)C(C)(C)[C@@H]1CC3 | Active | Active | Active | Active | Active | Active | Active | Active | Active | Active | Active | Active | Active | Active | Active | Active | Active | Active | Active | Active |

Further lines, results first:

| inhibition [1] | inhibition [2] | inhibition [3] | inhibition [4] | inhibition [5] | inhibition [6] | inhibition [7] | inhibition [8] | inhibition [9] | inhibition [10] | inhibition [11] | inhibition [12] | inhibition [13] | inhibition [14] | inhibition [15] | inhibition [16] | inhibition [17] | inhibition [18] | inhibition [19] | inhibition [20] | SMILES |
| --- | --- | --- | --- | --- | --- | --- | --- | --- | --- | --- | --- | --- | --- | --- | --- | --- | --- | --- | --- | --- |
| inactive | inactive | inactive | inactive | inactive | inactive | inactive | inactive | inactive | inactive | inactive | inactive | inactive | inactive | inactive | inactive | inactive | inactive | inactive | inactive | C[C@H](CCCC(C)(C)O)[C@H]1CC[C@@]2(C)[C@@]34CC[C@H]5C(C)(C)/C(=N/O)CC[C@]5(C)[C@]3(CC[C@]12C)O4 |
| Active | Active | Active | Active | Active | Active | Active | Active | Active | Active | Active | Active | Active | Active | Active | Active | Active | Active | Active | Active | C[C@H](CCCC(C)(C)O)[C@H]1CC[C@@]2(C)C3=C(CC[C@]12C)[C@@]1(C)CCC(=O)C(C)(C)[C@@H]1CC3 |
